Source: ChEMBL document CHEMBL1135530, “Selective alpha4beta7 integrin antagonists and their potential as antiinflammatory agents” (J Med Chem, 2002)
Peptide text beside a SMILES is read from it.

What was measured:
[1] = Selectivity is the ratio of inhibitory concentrations at alpha4-beta1 integrin to alpha4-beta7 integrin
Integrin alpha-4/beta-1 = Integrin alpha-4/beta-1 (Homo sapiens, UniProt P05556+P13612); test: Inhibitory concentration affording 50% inhibition of alpha4-beta1 integrin binding to VCAM-1, using ELISA assay.; format: protein-complex assay
Integrin alpha-4/beta-1, sequence (P05556 whole entry, one chain of several, the tested form may be a part): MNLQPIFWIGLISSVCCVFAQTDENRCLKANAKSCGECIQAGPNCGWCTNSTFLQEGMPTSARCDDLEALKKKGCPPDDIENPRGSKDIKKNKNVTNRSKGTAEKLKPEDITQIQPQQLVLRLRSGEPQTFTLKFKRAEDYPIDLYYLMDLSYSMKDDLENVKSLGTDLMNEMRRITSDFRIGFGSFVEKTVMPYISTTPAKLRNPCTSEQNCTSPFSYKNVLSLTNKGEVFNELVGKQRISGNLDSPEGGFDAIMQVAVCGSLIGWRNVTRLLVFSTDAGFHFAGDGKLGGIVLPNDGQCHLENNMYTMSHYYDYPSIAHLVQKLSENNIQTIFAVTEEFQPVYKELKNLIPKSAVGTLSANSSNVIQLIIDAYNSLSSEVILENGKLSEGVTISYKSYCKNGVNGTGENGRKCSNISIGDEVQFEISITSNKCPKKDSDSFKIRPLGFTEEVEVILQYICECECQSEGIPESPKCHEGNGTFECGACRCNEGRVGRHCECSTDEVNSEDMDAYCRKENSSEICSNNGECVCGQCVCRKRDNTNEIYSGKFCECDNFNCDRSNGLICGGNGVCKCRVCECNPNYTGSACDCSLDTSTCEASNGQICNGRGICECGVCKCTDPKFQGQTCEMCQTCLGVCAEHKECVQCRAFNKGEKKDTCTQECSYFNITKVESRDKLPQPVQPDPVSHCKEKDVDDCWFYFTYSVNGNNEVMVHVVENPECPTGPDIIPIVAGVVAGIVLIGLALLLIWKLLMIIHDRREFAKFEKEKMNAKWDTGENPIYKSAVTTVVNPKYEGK
In short: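 α4β1 extracted from Ramos cell membranes (lectin chromatography, gel filtration in 1% octylglucoside), with 1 mM MnCl2 throughout. Wells coated with 4 µg/mL recombinant soluble human VCAM-1 (5 N-terminal Ig domains, from CHO cells) and blocked with 1% BSA. Inhibitor and receptor 2 h at 37 °C in Tris pH 7.4. Bound receptor detected with anti-β1 mAb 2D4.6, then HRP anti-mouse and TMB at 450 nm. IC50 at half-maximal absorbance.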

Integrin alpha-4/beta-7 = molecular target: T1, Integrin alpha-4/beta-7 (Homo sapiens, UniProt P13612+P26010); test: Ability to block the alpha4-beta7 integrin-MAdCAM-1 binding interaction using a protein ELISA format; format: protein-complex assay
T1 sequence (P13612 whole entry): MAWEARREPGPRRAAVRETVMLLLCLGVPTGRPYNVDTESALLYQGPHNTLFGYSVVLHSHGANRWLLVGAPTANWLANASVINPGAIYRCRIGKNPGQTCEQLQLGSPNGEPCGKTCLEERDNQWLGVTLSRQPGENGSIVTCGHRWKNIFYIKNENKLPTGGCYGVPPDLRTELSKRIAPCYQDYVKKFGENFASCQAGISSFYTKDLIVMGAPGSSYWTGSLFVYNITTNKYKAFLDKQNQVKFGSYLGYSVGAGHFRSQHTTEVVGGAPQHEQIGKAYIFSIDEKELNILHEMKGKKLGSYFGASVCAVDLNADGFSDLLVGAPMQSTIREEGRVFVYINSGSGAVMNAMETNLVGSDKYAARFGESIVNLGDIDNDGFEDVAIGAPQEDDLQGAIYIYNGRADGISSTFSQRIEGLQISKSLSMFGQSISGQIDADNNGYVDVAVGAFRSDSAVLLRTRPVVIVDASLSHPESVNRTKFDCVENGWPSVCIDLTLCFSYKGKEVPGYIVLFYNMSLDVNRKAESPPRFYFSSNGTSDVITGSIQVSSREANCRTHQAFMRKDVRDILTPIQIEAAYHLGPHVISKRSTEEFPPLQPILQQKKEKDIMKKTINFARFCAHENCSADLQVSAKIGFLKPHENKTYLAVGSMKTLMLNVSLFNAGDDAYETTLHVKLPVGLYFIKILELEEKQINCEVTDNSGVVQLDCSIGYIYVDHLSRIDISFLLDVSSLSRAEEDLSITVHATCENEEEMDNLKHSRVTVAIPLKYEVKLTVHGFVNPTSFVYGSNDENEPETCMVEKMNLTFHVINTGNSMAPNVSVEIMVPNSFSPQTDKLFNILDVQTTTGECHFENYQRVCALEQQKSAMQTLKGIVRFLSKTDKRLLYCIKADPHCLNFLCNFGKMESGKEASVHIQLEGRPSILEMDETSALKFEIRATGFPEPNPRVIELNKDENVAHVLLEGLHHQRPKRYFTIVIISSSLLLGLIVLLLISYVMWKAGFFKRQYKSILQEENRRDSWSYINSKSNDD
T1 sequence (P26010 whole entry): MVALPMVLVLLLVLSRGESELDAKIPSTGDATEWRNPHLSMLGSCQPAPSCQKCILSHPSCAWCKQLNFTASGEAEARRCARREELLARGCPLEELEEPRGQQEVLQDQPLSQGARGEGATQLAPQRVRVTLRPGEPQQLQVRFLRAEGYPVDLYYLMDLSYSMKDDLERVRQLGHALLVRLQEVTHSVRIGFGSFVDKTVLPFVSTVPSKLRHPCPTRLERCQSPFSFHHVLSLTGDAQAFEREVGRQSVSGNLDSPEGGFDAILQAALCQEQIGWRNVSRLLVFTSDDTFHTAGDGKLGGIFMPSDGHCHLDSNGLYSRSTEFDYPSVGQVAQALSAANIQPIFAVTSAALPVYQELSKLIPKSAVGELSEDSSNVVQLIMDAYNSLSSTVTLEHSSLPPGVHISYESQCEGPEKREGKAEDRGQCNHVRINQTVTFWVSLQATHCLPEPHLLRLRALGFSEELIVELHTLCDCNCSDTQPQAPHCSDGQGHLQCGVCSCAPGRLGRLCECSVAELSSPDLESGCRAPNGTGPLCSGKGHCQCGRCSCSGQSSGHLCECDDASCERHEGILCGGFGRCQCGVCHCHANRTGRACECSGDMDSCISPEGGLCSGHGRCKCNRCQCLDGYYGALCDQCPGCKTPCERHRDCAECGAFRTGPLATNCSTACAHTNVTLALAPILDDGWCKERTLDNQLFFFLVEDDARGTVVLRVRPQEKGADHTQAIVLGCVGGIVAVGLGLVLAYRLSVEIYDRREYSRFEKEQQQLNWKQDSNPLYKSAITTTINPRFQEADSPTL
In short: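 Plates coated overnight at 4 °C with anti-human α4 antibody 9F10 (2 µg/mL), blocked in Tris pH 7.5 buffer with 1 mM MnCl2, Tween-20 and 0.5% BSA, then loaded with α4β7 purified from transfected JY cells (2 µg/mL). Compounds (1 nM–200 µM final, triplicate) plus MAdCAM-1-Ig-HRP (1 µg/mL), 2 h room temperature. TMB read at 450 nm; IC50 at half-maximal absorbance.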

SMILES	Ratio [1]	IC50 (Integrin alpha-4/beta-1) [nM]	IC50 (Integrin alpha-4/beta-7) [nM]
CC(C)C[C@H]1NC(=O)[C@H]([C@@H](C)O)NC(=O)[C@@H](CCC(=O)O)NC(=O)[C@H](CO)NC(=O)[C@@H](CCCN=C(N)N)NC(=O)[C@H](N)CSSC[C@H](C(N)=O)NC1=O	0.1	–	–
CC(C)C[C@H]1NC(=O)[C@H]([C@@H](C)O)NC(=O)[C@@H](CC(=O)O)NC(=O)[C@H](CO)NC(=O)[C@@H](CCCN=C(N)N)NC(=O)[C@H](N)CSSC[C@H](C(=O)O)NC1=O	3.1	–	–
CC(C)C[C@H]1NC(=O)[C@H]([C@@H](C)O)NC(=O)[C@@H](CC(=O)O)NC(=O)[C@H](CO)NC(=O)[C@@H](Cc2ccccc2)NC(=O)[C@H](N)CSSC[C@H](C(N)=O)NC1=O	0.09	–	–
CC(C)C[C@H]1NC(=O)[C@H]([C@@H](C)O)NC(=O)[C@@H](CC(N)=O)NC(=O)[C@H](CO)NC(=O)[C@@H](CCCN=C(N)N)NC(=O)[C@H](N)CSSC[C@H](C(=O)O)NC1=O	0.06	–	–
C[C@@H](O)[C@@H]1NC(=O)[C@@H](CC(=O)O)NC(=O)[C@H](CO)NC(=O)[C@@H](CCCN=C(N)N)NC(=O)[C@H](N)CSSC[C@H](C(N)=O)NC(=O)[C@H]2CCCN2C1=O	0.9	–	–
CC(C)C[C@H]1NC(=O)[C@H]([C@@H](C)O)NC(=O)[C@@H](CC(=O)O)NC(=O)[C@H](CO)NC(=O)[C@@H](Cc2c[nH]cn2)NC(=O)[C@H](N)CSSC[C@H](C(N)=O)NC1=O	2.8	–	–
CC(C)C[C@@H]1NC(=O)[C@@H](CCCN=C(N)N)NC(=O)[C@H](N)CSSC[C@H](C(N)=O)NC(=O)[C@@H](CC(C)C)NC(=O)[C@H]([C@@H](C)O)NC(=O)[C@@H](CC(=O)O)NC1=O	0.42	–	–
CC(C)C[C@H]1NC(=O)[C@H]([C@@H](C)O)NC(=O)[C@@H](CC(=O)O)NC(=O)[C@H](CO)NC(=O)[C@@H](Cc2ccc(O)cc2)NC(=O)[C@H](N)CSSC[C@H](C(N)=O)NC1=O	0.07	–	–
CC[C@H](C)[C@@H]1NC(=O)[C@@H](CCCN=C(N)N)NC(=O)[C@H](N)CSSC[C@H](C(N)=O)NC(=O)[C@@H](CC(C)C)NC(=O)[C@H]([C@@H](C)O)NC(=O)[C@@H](CC(=O)O)NC1=O	0.06	–	–
CC(C)C[C@H]1NC(=O)[C@H](CO)NC(=O)[C@@H](CC(=O)O)NC(=O)[C@H](CO)NC(=O)[C@@H](CCCN=C(N)N)NC(=O)[C@H](N)CSSC[C@H](C(N)=O)NC1=O	48	–	–
CC(C)C[C@H]1NC(=O)[C@H]([C@@H](C)O)NC(=O)[C@@H](CC(=O)O)NC(=O)[C@H]([C@@H](C)O)NC(=O)[C@@H](CCCN=C(N)N)NC(=O)[C@H](N)CSSC[C@H](C(N)=O)NC1=O	3.5	–	–
CC(C)C[C@H]1NC(=O)[C@H]([C@@H](C)O)NC(=O)[C@@H](CC(=O)O)NC(=O)[C@H](CO)NC(=O)[C@@H](Cc2c[nH]c3ccccc23)NC(=O)[C@H](N)CSSC[C@H](C(N)=O)NC1=O	0.37	–	–
CC(C)C[C@@H]1NC(=O)[C@H]([C@@H](C)O)NC(=O)[C@H](CC(N)=O)NC(=O)[C@H](CO)NC(=O)[C@H](CCCNC(=N)N)NC(=O)[C@@H](N)CSSC[C@@H](C(=O)O)NC1=O	–	2200	40000
CC(C)C[C@@H]1NC(=O)[C@H]([C@@H](C)O)NC(=O)[C@H](CC(=O)O)NC(=O)[C@H](CO)NC(=O)[C@H](CCCCN)NC(=O)[C@@H](N)CSSC[C@@H](C(N)=O)NC1=O	–	1500	250
CC(C)C[C@@H]1NC(=O)[C@H]([C@@H](C)O)NC(=O)[C@H](CCC(N)=O)NC(=O)[C@H](CO)NC(=O)[C@H](CCCNC(=N)N)NC(=O)[C@@H](N)CSSC[C@@H](C(N)=O)NC1=O (HELM PEPTIDE1{C.R.S.Q.T.L.C.[am]}$PEPTIDE1,PEPTIDE1,1:R3-7:R3$$$V2.0)	–	> 100000	> 100000
CC(C)C[C@@H]1NC(=O)[C@H]([C@@H](C)O)NC(=O)[C@H](CC(N)=O)NC(=O)[C@H](CO)NC(=O)[C@H](CCCNC(=N)N)NC(=O)[C@@H](N)CSSC[C@@H](C(N)=O)NC1=O	–	88000	175000
CC(C)C[C@@H]1NC(=O)[C@H]([C@@H](C)O)NC(=O)[C@H](CC(=O)O)NC(=O)[C@H](CO)NC(=O)[C@H](Cc2ccc(O)cc2)NC(=O)[C@@H](N)CSSC[C@@H](C(N)=O)NC1=O	–	9	130
CC(C)[C@@H]1NC(=O)[C@H]([C@@H](C)O)NC(=O)[C@H](CC(=O)O)NC(=O)[C@H](CO)NC(=O)[C@H](CCCNC(=N)N)NC(=O)[C@@H](N)CSSC[C@@H](C(N)=O)NC1=O	–	59000	4500
CC(C)C[C@@H]1NC(=O)[C@H]([C@@H](C)O)NC(=O)[C@H](CC(=O)O)NC(=O)[C@H](CO)NC(=O)[C@H](CCCNC(=N)N)NC(=O)[C@@H](N)CSSC[C@@H](C(=O)O)NC1=O	–	400	130
CC(C)C[C@@H]1NC(=O)[C@H]([C@@H](C)O)NC(=O)[C@H](CC(=O)O)NC(=O)[C@H](CO)NC(=O)[C@H](CCCNC(=N)N)NC(=O)[C@@H](N)CSSC[C@@H](C(=O)NCC(N)=O)NC1=O (HELM PEPTIDE1{C.R.S.D.T.L.C.G.[am]}$PEPTIDE1,PEPTIDE1,1:R3-7:R3$$$V2.0)	–	3800	110
CC(C)C[C@@H]1NC(=O)[C@H](C)NC(=O)[C@H](CC(=O)O)NC(=O)[C@H](CO)NC(=O)[C@H](CCCN=C(N)N)NC(=O)[C@@H](N)CSSC[C@@H](C(N)=O)NC1=O (HELM PEPTIDE1{C.R.S.D.A.L.C.[am]}$PEPTIDE1,PEPTIDE1,1:R3-7:R3$$$V2.0)	–	60000	10000
CC(C)C[C@@H]1NC(=O)[C@H]([C@@H](C)O)NC(=O)[C@H](CC(=O)O)NC(=O)[C@H]([C@@H](C)O)NC(=O)[C@H](CCCN=C(N)N)NC(=O)[C@@H](N)CSSC[C@@H](C(N)=O)NC1=O	–	7400	2100
CC(C)C[C@@H]1NC(=O)[C@H]([C@@H](C)O)NC(=O)[C@H](C)NC(=O)[C@H](CO)NC(=O)[C@H](CCCN=C(N)N)NC(=O)[C@@H](N)CSSC[C@@H](C(N)=O)NC1=O (HELM PEPTIDE1{C.R.S.A.T.L.C.[am]}$PEPTIDE1,PEPTIDE1,1:R3-7:R3$$$V2.0)	–	> 100000	> 100000
CSCC[C@H](N)C(=O)N[C@@H](CC(=O)O)C(=O)N[C@H]1CSSC[C@@H](C(=O)NCC(=O)N[C@@H](CCC(=O)O)C(N)=O)NC(=O)[C@H](CC(C)C)NC(=O)[C@H]([C@@H](C)O)NC(=O)[C@H](CC(=O)O)NC(=O)[C@H](CO)NC(=O)[C@H](CCCNC(=N)N)NC1=O (HELM PEPTIDE1{M.D.C.R.S.D.T.L.C.G.E.[am]}$PEPTIDE1,PEPTIDE1,3:R3-9:R3$$$V2.0)	–	4200	190
CC(C)C[C@@H]1NC(=O)[C@H](CCCN=C(N)N)NC(=O)[C@@H](N)CSSC[C@@H](C(N)=O)NC(=O)[C@H](CC(C)C)NC(=O)[C@H]([C@@H](C)O)NC(=O)[C@H](CC(=O)O)NC1=O	–	800	1900
